Results on 16 molecules are retold here after ChEMBL document CHEMBL1134651, “Acyl substitution at the ortho position of anilides enhances oral bioavailability of thiophene sulfonamides: TBC3214, an ETA selective endothelin antagonist” (J Med Chem, 2001).

Series [1] is described as follows: Oral absorption expressed as Area under curve was determined. The format is ADME. Also on record: concentration or dose not given beside the values. In short, it runs like this: (§1)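 Rats given compound orally at 50 mg/kg. Serial 200 μL blood samples drawn from the tail vein into heparin-coated microhematocrit tubes at selected times. Red cells removed at once by centrifugation; plasma stored at -80 °C, proteins precipitated with acetonitrile, drug measured by HPLC. Absorption reported as peak plasma concentration (Cmax) and AUC extrapolated to infinity.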

A further series has as its target T1, Endothelin-1 receptor (Homo sapiens, UniProt P25101).
T1 sequence (P25101 whole entry): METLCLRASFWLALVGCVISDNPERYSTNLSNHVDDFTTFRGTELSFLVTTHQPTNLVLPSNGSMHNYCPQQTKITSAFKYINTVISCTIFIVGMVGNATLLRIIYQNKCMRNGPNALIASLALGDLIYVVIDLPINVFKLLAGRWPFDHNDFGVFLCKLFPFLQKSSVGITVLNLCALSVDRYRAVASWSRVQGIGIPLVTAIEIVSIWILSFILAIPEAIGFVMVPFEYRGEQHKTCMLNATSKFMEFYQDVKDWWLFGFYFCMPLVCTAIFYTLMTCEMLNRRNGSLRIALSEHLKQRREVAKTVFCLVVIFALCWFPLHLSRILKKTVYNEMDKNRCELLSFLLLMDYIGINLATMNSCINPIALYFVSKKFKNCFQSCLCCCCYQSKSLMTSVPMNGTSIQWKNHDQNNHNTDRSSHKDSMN
As to the kind of experiment: Inhibitory concentration was determined against selective Endothelin A receptor.

Series [2] is described as follows: Oral absorption expressed as peak plasma conc (Cmax) after oral dosing of 50 mg/kg in rat. The format is ADME, organism-based. Also on record: dose 50 mg/kg, route oral. Put shortly: as §1
In series [3] the target is Endothelin receptor, ET-A/ET-B (Homo sapiens) (UniProt P24530+P25101). Kind of series: Relative affinity for human ETA over ETB receptors. The format is protein assay.
Sequence of Endothelin receptor, ET-A/ET-B (Homo sapiens) (P24530 whole entry, looked up, one chain of several): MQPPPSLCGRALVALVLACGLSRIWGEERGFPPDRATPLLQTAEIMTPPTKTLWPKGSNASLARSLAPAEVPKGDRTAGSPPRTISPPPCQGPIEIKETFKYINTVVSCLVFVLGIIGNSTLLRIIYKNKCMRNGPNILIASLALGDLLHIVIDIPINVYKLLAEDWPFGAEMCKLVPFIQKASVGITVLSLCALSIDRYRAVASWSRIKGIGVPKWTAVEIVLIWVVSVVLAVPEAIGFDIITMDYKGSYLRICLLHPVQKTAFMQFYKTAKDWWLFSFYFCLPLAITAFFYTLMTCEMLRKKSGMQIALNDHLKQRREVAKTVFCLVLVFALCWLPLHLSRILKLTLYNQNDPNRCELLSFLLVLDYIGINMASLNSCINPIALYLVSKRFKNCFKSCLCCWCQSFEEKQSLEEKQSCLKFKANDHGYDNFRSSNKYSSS
A short description of series [4]: Oral bioavailability in rat. The conditions noted are these: in vivo. The format is ADME, organism-based.
Series [5] in a line: Oral bioavailability was evaluated in dog. The format is ADME, organism-based, Canis lupus familiaris. The conditions noted are these: in vivo.
Series [6] can be described thus: Oral bioavailability was evaluated in cat. The format is ADME, organism-based, Felis catus. The conditions noted are these: in vivo.
The nature of series [7]: Half life period in plasma was determined. The format is ADME, cell-free.

The term AUC denotes concentration integrated over time. In general, IC50 refers to the midpoint of a concentration-inhibition curve. Usually Cmax stands for the highest concentration seen after dosing. As for `CCc1cc(C)cc(C)c1NC(=O)c1sccc1S(=O)(=O)Nc1onc(C)c1Cl`, in series [1], the AUC came out at 47 µg·h/mL. Also, on Endothelin-1 receptor, it took 0.43 nM to reach half-maximal inhibition (IC50). In series [2], this molecule came in with a Cmax of 21800 ng/mL.

In turn, `Cc1cc2c(cc1CC(=O)c1sccc1S(=O)(=O)Nc1onc(C)c1Cl)OCO2` yielded a Selectivity in series [3] of 7000.

In turn, `Cc1cc(C)c(NC(=O)c2sccc2S(=O)(=O)Nc2onc(C)c2Cl)c(C)c1` came in with a Selectivity in series [3] of 7000. For the same molecule, in series [1], the AUC came to 103 µg·h/mL. This molecule also gave an IC50 on Endothelin-1 receptor of 0.17 nM. For the same molecule, the Cmax in series [2] came out at 35900 ng/mL.

What is called bioavailability is the share of a dose that reaches the circulation, judged against a reference dose that is usually intravenous. Consider `Cc1noc(NS(=O)(=O)c2ccsc2C(=O)Nc2cc3c(cc2C#N)OCO3)c1Cl`, for which the Selectivity in series [3] amounted to 12000. This molecule also showed a bioavailability in series [4] of 8%.

In series [3], `Cc1cc(C)c(NC(=O)c2sccc2S(=O)(=O)Nc2noc(C)c2Cl)c(C)c1CC#N` yielded a Selectivity of 8500. Besides, the exposure (AUC) in series [1] was 171 µg·h/mL. On Endothelin-1 receptor, this molecule showed an IC50 of 0.1 nM. This molecule returned a Cmax in series [2] of 53900 ng/mL.

Molecule `Cc1cc(C)c(NC(=O)c2sccc2S(=O)(=O)Nc2onc(C)c2Cl)c(C(=O)C(C)C)c1` showed a Selectivity in series [3] of 14000. This molecule had an AUC in series [1] of 298 µg·h/mL. The same molecule displayed an IC50 against Endothelin-1 receptor of 0.12 nM. In series [2], this molecule had a Cmax of 59200 ng/mL.

For the molecule `Cc1cc(C)c(NC(=O)c2sccc2S(=O)(=O)Nc2onc(C)c2C)c(C)c1CC#N`, in series [3], the Selectivity came out at 14600. The same molecule registered an AUC in series [1] of 45.8 µg·h/mL. Moreover, half-maximal inhibition against Endothelin-1 receptor (IC50) required 0.17 nM. In series [2], the concentration peaked (Cmax) at 13000 ng/mL.

In series [3], `Cc1noc(NS(=O)(=O)c2ccsc2C(=O)Nc2ccc3c(c2)OCO3)c1Br` displayed a Selectivity of 500.

In series [3], `Cc1ccc(NC(=O)c2sccc2S(=O)(=O)Nc2onc(C)c2Cl)cc1` came in with a Selectivity of 940.

The molecule `Cc1noc(NS(=O)(=O)c2ccsc2C(=O)Cc2ccc3c(c2)OCO3)c1Cl` showed a Selectivity in series [3] of 300.

As to `Cc1cc(C)c(NC(=O)c2sccc2S(=O)(=O)Nc2onc(C)c2Cl)c(C)c1O`, in series [3], the Selectivity was determined as 10900. The molecule further gave an AUC in series [1] of 118 µg·h/mL. Besides, 0.19 nM corresponded to half-maximal inhibition against Endothelin-1 receptor (IC50). Besides, the Cmax in series [2] turned out to be 48200 ng/mL.

Consider `Cc1cc(C)c(NC(=O)c2sccc2S(=O)(=O)Nc2onc(C)c2Cl)c(C)c1CC#N`, for which the Selectivity in series [3] worked out at 32900. In addition, the AUC in series [1] was determined as 59.9 µg·h/mL. Moreover, the Cmax in series [2] is 42000 ng/mL.

As usually defined, the half-life is the time needed for the level to fall by half in the phase considered. With `CC(=O)c1cc(C)cc(C)c1NC(=O)c1sccc1S(=O)(=O)Nc1onc(C)c1Cl`, the Selectivity in series [3] was determined as 442000. In addition, the exposure (AUC) in series [1] was 272 µg·h/mL. Moreover, the values for the bioavailability in series [5], in series [6] and in series [4] were 70%, 42% and 25%, respectively. At Endothelin-1 receptor, this molecule had an IC50 of 0.04 nM. Besides, the peak level in series [2] (Cmax) was 57600 ng/mL. In addition, the half-life in series [7] was 4 h.

`CC(=O)c1cc2c(cc1NC(=O)c1sccc1S(=O)(=O)Nc1onc(C)c1Cl)OCO2`: the Selectivity in series [3] is 3000. The bioavailability in series [4] amounted to 27%.

`Cc1cc2c(cc1CC(=O)c1sccc1S(=O)(=O)Nc1onc(C)c1C)OCO2`: in series [3], the Selectivity came to 10000. In series [4], the bioavailability is around 100%.

For `Cc1cc(C)c(CC(=O)c2sccc2S(=O)(=O)Nc2onc(C)c2Cl)c(C)c1O`, the Selectivity in series [3] is 10800. The AUC in series [1] was found to be 15.8 µg·h/mL. The same molecule showed an IC50 against Endothelin-1 receptor of 0.14 nM. The molecule further yielded a Cmax in series [2] of 2600 ng/mL.
